Data set [1] has as its system Cortical neurone. The data set can be described thus: Neuroprotective activity against kainate-induced cell damage in mouse primary cortical neurons assessed as reduction in kainate-induced neurofilament loss by measuring increase in MAPK level at 1 uM pretreated followed by kainate challenge measured after 18 hrs by fluorescence assay. It is filed as functional, cell-based. As to conditions: in the assay text read “MAP2” for “MAPK”. In a few lines: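 Mouse primary cortical neurons cultured as previously described; dendritic processes stained with anti-MAP2 antibody. Cell-profile perimeter measured by image analysis, each condition normalized to kainate-only.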

Data set [2] has as its system Cortical neurone. The data set is described as follows: Neuroprotective activity against kainate-induced cell damage in mouse primary cortical neurons assessed as reversal of kainate-induced reduction in calcium flux by fura-2-AM dye based fluorescence assay. It is filed as functional. In a few lines:
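Mouse primary cortical neurons loaded with fura-2AM for 45 min, washed, then depolarized with 10 mM KCl to drive Ca2+ entry through voltage-gated calcium channels. Flux read on a plate-based system.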
(A change in cytosolic calcium serves as a functional read-out for many receptors and channels.)

The test system of data set [3] is Cortical neurone. The data set is described as follows: Neuroprotective activity against kainate-induced cell death in mouse primary cortical neurons by MTT assay. It is filed as functional, cell-based. For orientation: Formazan colour is commonly taken as a measure of viable cells.
In data set [4] the test system is Cortical neurone. The data set can be described thus: Neuroprotective activity against kainate-induced cell death in mouse primary cortical neurons by cell counting method. It is filed as functional, cell-based.
Data set [5] concerns Cortical neurone. The data set can be described thus: Neuroprotective activity against kainate-induced cell death in mouse primary cortical neurons by caspase activation method. It is filed as functional, cell-based.
The species named for data set [6] is Mus musculus. The data set is described as follows: Neuroprotective activity against kainate-induced cell death in mouse primary motor neurons by MTT assay. It is filed as functional.
For data set [7], the species on record is Mus musculus. The data set is described as follows: Neuroprotective activity against kainate-induced cell death in mouse primary motor neurons by cell counting method. It is filed as functional.
The species entered for data set [8] is Mus musculus. The data set is described as follows: Neuroprotective activity against kainate-induced cell death in mouse primary motor neurons by caspase activation method. It is filed as functional.
Data set [9] is filed under the species Mus musculus. The data set is described as follows: Neuroprotective activity against kainate-induced cell damage in mouse primary motor neurons assessed as reversal of kainate-induced neuronal length preceding cell death by fluorescence assay. It is filed as functional. In a few lines: (§1)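 Mouse primary motor neurons, fixed after treatment and stained with SMI-32 for neurofilaments, then fluorescently imaged. Sholl analysis counted process intersections at each 100 μm radius from the cell centre. Ten cells per condition, three independent experiments, data pooled.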

For another data set, the system named is Rattus norvegicus. The data set can be described thus: Protection against glutamate-induced seizures in ip dosed Sprague-Dawley rat pretreated for 30 mins followed by glutamate challenge and measured for 30 mins. It is filed as functional.
Data set [10] relates to Cortical neurone. The data set is described as follows: Toxicity in mouse primary cortical neurons assessed as MAP2 loss by fluorescence assay. It is filed as cell-based. In a few lines:
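MAP2 immunostaining of dendritic processes in mouse primary cortical neurons, with cell-profile perimeter measured by image analysis.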

The species named for data set [11] is Mus musculus. The data set is described as follows: Neuroprotective activity against kainate-induced cell damage in mouse primary motor neurons assessed as reversal of kainate-induced neuronal length preceding cell death at 500 nM by fluorescence assay. It is filed as functional. In a few lines:
as §1

The species entered for data set [12] is Mus musculus. The data set is described as follows: Neuroprotective activity against kainate-induced cell damage in mouse primary motor neurons assessed as reversal of kainate-induced neuronal length preceding cell death at […] by fluorescence assay. It is filed as functional. In a few lines: as §1

Active and inactive are the calls of the source.

On to `N=c1sc2cc(OC(F)(F)F)ccc2n1CCn1cc(-c2ccccc2)nn1`, for which the result in the data set with Cortical neurone [1], in the data set with Cortical neurone [3], with Cortical neurone [4], with Cortical neurone [5], in the data set listed under Mus musculus [6] and in the data set filed under Mus musculus [7] was inactive. Also, the result in the data set filed under Mus musculus [8] and in the data set listed under Mus musculus [9] was inactive. Also, in the data set with Cortical neurone [2], the outcome was Active.

`N=c1sc2cc(OC(F)(F)F)ccc2n1CCN1CCN(c2ccccc2)CC1`: in the data set with Rattus norvegicus, the ED50 is 3.5 mg/kg.

Consider `CCc1ccc(-c2cn(CCn3c(=N)sc4cc(OC(F)(F)F)ccc43)nn2)cc1`, for which the result in the data set on Cortical neurone [1] and in the data set with Cortical neurone [2] was Active. The result with Cortical neurone [3], with Cortical neurone [4], with Cortical neurone [5], in the data set listed under Mus musculus [6], in the data set filed under Mus musculus [7] and in the data set listed under Mus musculus [8] was inactive. In the data set listed under Mus musculus [9], the result was inactive.

For the molecule `COC(=O)c1ccc(-c2cn(CCn3c(=N)sc4cc(OC(F)(F)F)ccc43)nn2)cc1`, the result with Cortical neurone [1], in the data set on Cortical neurone [3], in the data set on Cortical neurone [4], with Cortical neurone [5], in the data set filed under Mus musculus [6] and in the data set listed under Mus musculus [7] was inactive. For the same molecule, in the data set filed under Mus musculus [8], the outcome was inactive. Besides, in the data set with Cortical neurone [2], the outcome was Active. Also, the Activity result with Cortical neurone [10] is “Toxic”.

For `N=c1sc2cc(OC(F)(F)F)ccc2n1CCn1cc(-c2ccncc2)nn1`, the result in the data set with Cortical neurone [1], with Cortical neurone [2] and in the data set listed under Mus musculus [11] was Active. The result in the data set with Cortical neurone [3], in the data set with Cortical neurone [4], with Cortical neurone [5], in the data set filed under Mus musculus [6], in the data set filed under Mus musculus [7] and in the data set listed under Mus musculus [8] was inactive.

Take `N=c1sc2cc(OC(F)(F)F)ccc2n1CCn1cc(-c2ccc(Br)cc2)nn1`: the outcome in the data set on Cortical neurone [1] and with Cortical neurone [2] was Active. For the same molecule, the outcome in the data set on Cortical neurone [3], with Cortical neurone [4], with Cortical neurone [5], in the data set listed under Mus musculus [6], in the data set filed under Mus musculus [7] and in the data set filed under Mus musculus [8] was inactive. The outcome in the data set listed under Mus musculus [9] was inactive.

For `N=c1sc2cc(OC(F)(F)F)ccc2n1CCN1CCC(c2ccccc2)CC1`, in the data set with Rattus norvegicus, the ED50 turned out to be 3 mg/kg.

Take `CCCCCCc1ccc(-c2cn(CCn3c(=N)sc4cc(OC(F)(F)F)ccc43)nn2)cc1`: the result in the data set on Cortical neurone [1], in the data set on Cortical neurone [3], with Cortical neurone [4], with Cortical neurone [5], in the data set listed under Mus musculus [6] and in the data set listed under Mus musculus [7] was inactive. Moreover, the outcome in the data set filed under Mus musculus [8] was inactive. In the data set on Cortical neurone [2], the result was Active.

Turning to `N=c1sc2cc(OC(F)(F)F)ccc2n1CCn1cc(-c2cc(C(F)(F)F)cc(C(F)(F)F)c2)nn1`, the result in the data set with Cortical neurone [1], with Cortical neurone [3], in the data set with Cortical neurone [4], in the data set on Cortical neurone [5], in the data set filed under Mus musculus [6] and in the data set filed under Mus musculus [7] was inactive. For the same molecule, the outcome in the data set filed under Mus musculus [8] was inactive. In the data set with Cortical neurone [2], the result was Active.

With `CCCc1cn(CCn2c(=N)sc3cc(OC(F)(F)F)ccc32)nn1`, the result with Cortical neurone [1], in the data set on Cortical neurone [3], in the data set on Cortical neurone [4], in the data set with Cortical neurone [5], in the data set listed under Mus musculus [6] and in the data set filed under Mus musculus [7] was inactive. In addition, in the data set filed under Mus musculus [8], the outcome was inactive. In the data set on Cortical neurone [2], the outcome was Active.

Take `Nc1nc2ccc(OC(F)(F)F)cc2s1` [RILUZOLE]: the result in the data set with Cortical neurone [1], in the data set on Cortical neurone [3], with Cortical neurone [4], with Cortical neurone [5], in the data set listed under Mus musculus [6] and in the data set filed under Mus musculus [7] was inactive. Besides, in the data set filed under Mus musculus [8], the outcome was inactive. The outcome in the data set listed under Mus musculus [12] was Active. Moreover, the ED50 in the data set with Rattus norvegicus is 3.2 mg/kg.

For `CCCc1ccc(-c2cn(CCn3c(=N)sc4cc(OC(F)(F)F)ccc43)nn2)cc1`, the result in the data set with Cortical neurone [1], in the data set on Cortical neurone [3], in the data set on Cortical neurone [4], in the data set on Cortical neurone [5], in the data set filed under Mus musculus [6] and in the data set filed under Mus musculus [7] was inactive. In addition, the outcome in the data set filed under Mus musculus [8] was inactive. The outcome in the data set with Cortical neurone [2] was Active.

Consider `CCCCCc1ccc(-c2cn(CCn3c(=N)sc4cc(OC(F)(F)F)ccc43)nn2)cc1`, for which the outcome with Cortical neurone [1], in the data set on Cortical neurone [3], in the data set on Cortical neurone [4], in the data set with Cortical neurone [5], in the data set filed under Mus musculus [6] and in the data set filed under Mus musculus [7] was inactive. Moreover, the outcome in the data set filed under Mus musculus [8] was inactive. For the same molecule, the result in the data set on Cortical neurone [2] was Active.

As to `N=c1sc2cc(OC(F)(F)F)ccc2n1CCn1cc(-c2cccc(F)c2)nn1`, the outcome in the data set on Cortical neurone [1], in the data set on Cortical neurone [3], in the data set with Cortical neurone [4], in the data set on Cortical neurone [5], in the data set listed under Mus musculus [6] and in the data set listed under Mus musculus [7] was inactive. Besides, the outcome in the data set listed under Mus musculus [8] was inactive. For the same molecule, the outcome in the data set on Cortical neurone [2] was Active.

As to `COc1cccc(-c2cn(CCn3c(=N)sc4cc(OC(F)(F)F)ccc43)nn2)c1`, the result in the data set on Cortical neurone [1], in the data set on Cortical neurone [3], in the data set on Cortical neurone [4], in the data set on Cortical neurone [5], in the data set filed under Mus musculus [6] and in the data set listed under Mus musculus [7] was inactive. In addition, the result in the data set filed under Mus musculus [8] was inactive. Moreover, the outcome in the data set with Cortical neurone [2] was Active.

On to `COc1ccc(-c2cn(CCn3c(=N)sc4cc(OC(F)(F)F)ccc43)nn2)cc1`, for which the outcome in the data set on Cortical neurone [1], with Cortical neurone [3], with Cortical neurone [4], in the data set with Cortical neurone [5], in the data set listed under Mus musculus [6] and in the data set listed under Mus musculus [7] was inactive. For the same molecule, in the data set listed under Mus musculus [8], the outcome was inactive. The result with Cortical neurone [2] was Active.

On to `Cc1ccccc1-c1cn(CCn2c(=N)sc3cc(OC(F)(F)F)ccc32)nn1`, for which the outcome in the data set with Cortical neurone [1], with Cortical neurone [3], with Cortical neurone [4], in the data set with Cortical neurone [5], in the data set filed under Mus musculus [6] and in the data set listed under Mus musculus [7] was inactive. Further, the outcome in the data set listed under Mus musculus [8] was inactive. In the data set on Cortical neurone [2], the outcome was Active.

On to `Cc1cccc(-c2cn(CCn3c(=N)sc4cc(OC(F)(F)F)ccc43)nn2)c1`, for which the result in the data set with Cortical neurone [1], in the data set with Cortical neurone [3], in the data set on Cortical neurone [4], with Cortical neurone [5], in the data set listed under Mus musculus [6] and in the data set filed under Mus musculus [7] was inactive. In the data set listed under Mus musculus [8], the result was inactive. Further, the outcome with Cortical neurone [2] was Active.

For orientation: ED50 means the midpoint of the dose-response relation.

Source of the values: ChEMBL document CHEMBL4145631, “Riluzole-Triazole Hybrids as Novel Chemical Probes for Neuroprotection in Amyotrophic Lateral Sclerosis” (ACS Med Chem Lett, 2018).
